# Assay results: ChEMBL document CHEMBL1158487, “Small molecule chloropyramine hydrochloride (C4) targets the binding site of focal adhesion kinase and vascular endothelial growth factor receptor 3 and suppresses breast cancer growth in vivo” (J Med Chem, 2009)
# The source made the active and inactive calls. The calls are words filed in the database; no cut-off is given here.
# Assays:
# MCF7 [1] = assay: Antitumor activity against human MCF7 cells expressing VEGFR3 xenografted in nude-foxn1nu mouse assessed as reduction in tumor growth at 60 mg/kg, ip qd administered day after injection of cells after 21 days relative to control; assay type: functional; design: scale not given: the % may be the effect or the level left; settings: route intraperitoneal
# In short: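 Female 5–6-week hsd:athymic nude-foxn1nu mice (5 per group) were given 2–5 × 10^6 MCF7-VEGFR-3 cells per 200 µl subcutaneously in the right flank. From the next day they received 60 mg/kg ip once daily or PBS vehicle for 21 days. Tumours were measured thrice weekly (volume = length × width² × 0.5), then excised and weighed at sacrifice.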
# MCF7 [2] = assay: Decrease in colocalization of FAK-VEGFR3 complex in human MCF7 cells expressing VEGFR3 at 10 uM after 24 hrs by confocal microscopy; assay type: functional; design: scale not given: the % may be the effect or the level left
# In short: (§1)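 Cells were treated for 24 h with DMSO or 10 µM compound, then dual-immunostained for FAK (Alexa Fluor 488) together with VEGFR-3 or paxillin (Alexa Fluor 546). Confocal microscopy with scatter-plot analysis gave the percentage of colocalized molecules.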
# MCF7 [3] = assay: Cytotoxicity against human MCF7 cells assessed as cell viability at 1 uM after 48 hrs by MTS assay; assay type: functional, cell-based
# In short: (§2)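 Viability measured by MTS after 48 h exposure. Cells were seeded at 5.0 × 10^3 per well and attached overnight before compound-containing medium was added. BT474 is a […] subclone grown in RPMI-1640 with 10% FBS and 250 µg/ml insulin. MCF7 stable clones carried either empty pcDNA3 or VEGFR-3. Mean ± SEM, ≥3 experiments, two-tailed t test.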
# COLO 205 = assay: Cytotoxicity against human COLO205 cells assessed as cell viability after 72 hrs by MTS assay; assay type: functional, cell-based; settings: COLO 205, 72 h
# In short: (§3)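 MTS viability assay, read as mitochondrial dehydrogenase activity of metabolically active cells. Cells were seeded at 5.0 × 10^3 per well and attached overnight. Fresh medium with or without compound was added, followed by 72 h exposure at increasing concentrations. Error shown as ±SEM.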
# MCF7 [4] = assay: Induction of apoptosis in human MCF7 cells expressing VEGFR3 at 10 uM after 48 hrs by TUNEL assay; assay type: functional
# [5] = target: Focal adhesion kinase 1 (Homo sapiens) (UniProt Q05397); assay: Inhibition of FAK phosphorylation in human MCF7 cells expressing VEGFR3 cells assessed as decrease in total phosphorylation at 10 uM after 24 hrs by immunoprecipitation technique; assay type: cell-based
# Focal adhesion kinase 1 (Homo sapiens), sequence (Q05397 2-1052 limits assumed): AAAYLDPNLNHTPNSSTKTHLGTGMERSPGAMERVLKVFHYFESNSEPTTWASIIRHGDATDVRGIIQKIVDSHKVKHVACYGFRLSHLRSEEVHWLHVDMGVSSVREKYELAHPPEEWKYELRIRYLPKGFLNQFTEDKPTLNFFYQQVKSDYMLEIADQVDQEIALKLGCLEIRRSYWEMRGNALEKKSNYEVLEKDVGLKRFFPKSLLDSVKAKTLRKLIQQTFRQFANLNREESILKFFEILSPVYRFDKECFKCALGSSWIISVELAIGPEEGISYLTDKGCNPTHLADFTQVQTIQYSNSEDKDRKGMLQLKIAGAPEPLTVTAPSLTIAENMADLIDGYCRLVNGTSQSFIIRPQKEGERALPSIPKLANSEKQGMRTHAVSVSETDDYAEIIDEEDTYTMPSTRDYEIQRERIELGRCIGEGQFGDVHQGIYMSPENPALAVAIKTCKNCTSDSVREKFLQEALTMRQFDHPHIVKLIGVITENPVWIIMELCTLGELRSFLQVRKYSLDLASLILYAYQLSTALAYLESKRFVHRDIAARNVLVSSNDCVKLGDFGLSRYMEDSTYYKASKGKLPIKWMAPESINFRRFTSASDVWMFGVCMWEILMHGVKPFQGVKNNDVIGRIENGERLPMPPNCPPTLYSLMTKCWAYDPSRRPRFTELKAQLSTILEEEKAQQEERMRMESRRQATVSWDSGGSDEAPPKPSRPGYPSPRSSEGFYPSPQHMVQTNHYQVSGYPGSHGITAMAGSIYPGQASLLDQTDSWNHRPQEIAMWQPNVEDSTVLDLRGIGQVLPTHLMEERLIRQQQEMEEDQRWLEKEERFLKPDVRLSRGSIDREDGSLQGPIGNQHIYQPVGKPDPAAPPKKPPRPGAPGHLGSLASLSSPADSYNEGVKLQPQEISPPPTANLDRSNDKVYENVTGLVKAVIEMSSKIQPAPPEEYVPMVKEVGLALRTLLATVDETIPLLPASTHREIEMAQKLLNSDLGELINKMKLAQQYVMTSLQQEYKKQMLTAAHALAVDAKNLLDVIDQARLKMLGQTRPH
# In short: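 MCF7-VEGFR-3 and BT474 cells were treated for 24 h at 10 µM or 1 µM. FAK was immunoprecipitated and blotted with anti-phosphotyrosine antibody 4G10 to assess total FAK tyrosine phosphorylation.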
# [6] = target: Focal adhesion kinase 1 (Homo sapiens) (UniProt Q05397); assay: Inhibition of FAK phosphorylation in human BT474 cells assessed as partial dephosphorylation at 1 uM after 24 hrs by Western blotting; assay type: cell-based; settings: BT-474
# BT-474 [7] = assay: Antitumor activity against human BT474 cells xenografted in nude-foxn1nu mouse assessed as reduction in tumor growth at 10 mg/kg, ip qd administered day after injection of cells after 14 days relative to control; assay type: functional; design: scale not given: the % may be the effect or the level left; settings: route intraperitoneal
# In short: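 Female 5–6-week hsd:athymic nude-foxn1nu mice (5 per group) received 2–5 × 10^6 BT474 cells per 200 µl subcutaneously in the right flank. Dosing at 10 mg/kg ip once daily began the next day. Tumours were measured thrice weekly, with volume = length × width² × 0.5. The study ended at 14 days against a vehicle group.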
# PANC-1 = assay: Cytotoxicity against human PANC1 cells after 72 hrs by MTS assay; assay type: functional, cell-based; settings: PANC-1, 72 h; in short: as §3
# BT-474 [8] = assay: Decrease in colocalization of FAK-VEGFR3 complex in human BT474 cells at 10 uM after 24 hrs by confocal microscopy; assay type: functional; design: scale not given: the % may be the effect or the level left; in short: as §1
# [9] = target: Vascular endothelial growth factor receptor 3 (Homo sapiens) (UniProt P35916); assay: Inhibition of VEGFR3 phosphorylation in human BT474 cells assessed as complete dephosphorylation at Tyr1063/1068 activation loop at 1 to 10 uM by Western blotting; assay type: cell-based; settings: BT-474, TDE = time-dependent effect
# Vascular endothelial growth factor receptor 3 (Homo sapiens), sequence (P35916 whole entry): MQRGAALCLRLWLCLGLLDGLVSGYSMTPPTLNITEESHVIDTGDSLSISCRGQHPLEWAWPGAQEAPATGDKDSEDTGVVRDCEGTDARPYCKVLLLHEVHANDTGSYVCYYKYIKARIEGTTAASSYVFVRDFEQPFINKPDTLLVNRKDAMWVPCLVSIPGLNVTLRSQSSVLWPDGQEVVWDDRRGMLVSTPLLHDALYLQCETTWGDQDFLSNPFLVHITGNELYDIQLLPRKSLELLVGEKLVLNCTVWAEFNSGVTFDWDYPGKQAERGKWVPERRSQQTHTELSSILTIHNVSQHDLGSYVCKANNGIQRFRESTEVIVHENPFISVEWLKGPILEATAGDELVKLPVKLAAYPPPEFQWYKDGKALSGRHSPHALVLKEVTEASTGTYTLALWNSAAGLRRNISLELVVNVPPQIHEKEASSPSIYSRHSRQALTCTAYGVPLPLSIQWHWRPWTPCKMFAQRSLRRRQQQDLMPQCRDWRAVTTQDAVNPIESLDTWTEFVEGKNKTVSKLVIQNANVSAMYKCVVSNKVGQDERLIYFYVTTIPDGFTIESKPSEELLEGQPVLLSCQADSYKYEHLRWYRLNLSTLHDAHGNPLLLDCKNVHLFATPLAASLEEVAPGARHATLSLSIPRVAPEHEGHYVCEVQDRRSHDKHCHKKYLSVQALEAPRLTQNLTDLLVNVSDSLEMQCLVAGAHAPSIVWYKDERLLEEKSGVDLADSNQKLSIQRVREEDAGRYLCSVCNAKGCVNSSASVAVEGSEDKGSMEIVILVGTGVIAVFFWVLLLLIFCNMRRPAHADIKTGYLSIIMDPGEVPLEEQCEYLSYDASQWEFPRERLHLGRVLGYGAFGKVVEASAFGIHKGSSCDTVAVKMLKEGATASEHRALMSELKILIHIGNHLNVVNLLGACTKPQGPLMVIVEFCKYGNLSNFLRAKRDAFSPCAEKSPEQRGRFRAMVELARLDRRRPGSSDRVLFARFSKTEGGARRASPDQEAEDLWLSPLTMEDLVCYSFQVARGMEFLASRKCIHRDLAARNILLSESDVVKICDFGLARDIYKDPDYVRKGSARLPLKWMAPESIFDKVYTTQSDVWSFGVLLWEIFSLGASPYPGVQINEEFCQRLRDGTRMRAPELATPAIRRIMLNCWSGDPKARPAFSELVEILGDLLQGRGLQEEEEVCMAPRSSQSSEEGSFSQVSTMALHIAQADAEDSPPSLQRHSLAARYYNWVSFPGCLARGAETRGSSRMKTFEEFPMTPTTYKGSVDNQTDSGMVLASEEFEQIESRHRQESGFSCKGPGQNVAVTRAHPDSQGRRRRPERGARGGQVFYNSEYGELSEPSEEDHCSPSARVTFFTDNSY
# In short: (§4)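 BT474 cells were exposed for 24 h to increasing doses (1 and 10 µM). Western blots of lysates were probed with a phospho-specific VEGFR-3 antibody for Tyr1063/1068 in the kinase activation loop.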
# [10] = target: Vascular endothelial growth factor receptor 3 (Homo sapiens) (UniProt P35916); assay: Inhibition of VEGFR3 phosphorylation in human BT474 cells assessed as partial dephosphorylation at Tyr1063/1068 activation loop at 1 to 10 uM by Western blotting; assay type: cell-based; settings: BT-474, TDE = time-dependent effect
# BT-474 [11] = assay: Induction of apoptosis in human BT474 cells assessed as procaspase 8 activation after 48 hrs; assay type: functional, cell-based
# MCF7 [12] = assay: Antiproliferative activity against human MCF7 cells at 10 uM after 48 hrs by BrdU incorporation assay; assay type: functional, cell-based
# In short: (§5)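 Cells plated at 2.5 × 10^3 per well and allowed to attach overnight. Fresh growth medium with or without compound was added along with BrdU labelling reagent, and cells were incubated for the set time. BrdU incorporation was then read with a kit per the manufacturer. Data are mean ± SEM of three or more independent experiments, compared by two-tailed Student's t test.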
# MCF7 [13] = assay: Induction of apoptosis in human MCF7 cells at 10 uM after 48 hrs by TUNEL assay; assay type: functional
# MCF7 [14] = assay: Induction of apoptosis in human MCF7 cells expressing VEGFR3 assessed as PARP degradation after 48 hrs; assay type: functional, cell-based
# MCF7 [15] = assay: Antitumor activity against human MCF7 cells expressing VEGFR3 xenografted in nude-foxn1nu mouse assessed as reduction in tumor growth at 30 mg/kg after 21 days relative to control; assay type: functional, organism-based; design: dose 30 mg/kg
# [16] = target: Vascular endothelial growth factor receptor 3 (Homo sapiens) (UniProt P35916); assay: Inhibition of VEGFR3 phosphorylation in human BT474 cells assessed as complete dephosphorylation at Tyr1063/1068 activation loop after 24 hrs by Western blotting; assay type: cell-based; settings: BT-474; in short: as §4
# MCF7 [17] = assay: Induction of apoptosis in human MCF7 cells expressing VEGFR3 after 48 hrs by TUNEL assay; assay type: functional, cell-based
# [18] = target: Vascular endothelial growth factor receptor 3 (Homo sapiens) (UniProt P35916); assay: Inhibition of VEGFR3 phosphorylation in human BT474 cells assessed as complete dephosphorylation at Tyr1063/1068 activation loop at 10 uM by Western blotting; assay type: cell-based; settings: BT-474; in short: as §4
# MCF7 [19] = assay: Cytotoxicity against human MCF7 cells assessed as cell viability at 10 uM after 48 hrs by MTS assay; assay type: functional; in short: as §2
# [20] = target: Vascular endothelial growth factor receptor 3 (Homo sapiens) (UniProt P35916); assay: Inhibition of VEGFR3 phosphorylation in human MCF7 cells expressing VEGFR3 assessed as partial dephosphorylation at Tyr1063/1068 activation loop at 1 to 10 uM by Western blotting; assay type: cell-based; settings: TDE = time-dependent effect
# [21] = target: Vascular endothelial growth factor receptor 3 (Homo sapiens) (UniProt P35916); assay: Inhibition of VEGFR3 phosphorylation in human BT474 cells assessed as partial dephosphorylation at Tyr1063/1068 activation loop after 24 hrs by Western blotting; assay type: cell-based; settings: BT-474; in short: as §4
# MIA PaCa-2 = assay: Cytotoxicity against human MIAPaCa2 cells after 72 hrs by MTS assay; assay type: functional, cell-based; settings: MIA PaCa-2, 72 h; in short: as §3
# T47D = assay: Cytotoxicity against human T47D cells after 72 hrs by MTS assay; assay type: functional, cell-based; in short: as §3
# MCF7 [22] = assay: Cytotoxicity against human MCF7 cells expressing VEGFR3 assessed as cell viability at 1 uM after 48 hrs by MTS assay; assay type: functional, cell-based; in short: as §2
# HT-29 = assay: Cytotoxicity against human HT-29 cells after 72 hrs by MTS assay; assay type: functional, cell-based; settings: HT-29, 72 h; in short: as §3
# BT-474 [23] = assay: Cytotoxicity against human BT474 cells after 72 hrs by MTS assay; assay type: functional, cell-based; settings: BT-474, 72 h; in short: as §3
# MCF7 [24] = assay: Antiproliferative activity against human MCF7 cells expressing VEGFR3 after 48 hrs by BrdU incorporation assay; assay type: functional, cell-based; in short: as §5
smiles,measurement,setting,value
CN(C)CCN(Cc1ccc(Cl)cc1)c1ccccn1.Cl [CHLORPYRAMIN HYDROCHLORIDE],Activity,MCF7 [1],20%
same,Activity,MCF7 [2],29%
same,Activity,MCF7 [3],Active
same,IC50,COLO 205,1 µM
same,Activity,MCF7 [4],76%
same,Activity,[5],Active
same,Activity,[6],Active
same,Activity,BT-474 [7],20%
same,IC50,PANC-1,1 µM
same,Activity,BT-474 [8],45%
same,Activity,[9],tde
same,Activity,[10],tde
same,Activity,BT-474 [11],Dose-dependent effect
same,Activity,MCF7 [12],inactive
same,Activity,MCF7 [13],18%
same,Activity,MCF7 [14],Dose-dependent effect
same,Activity,MCF7 [15],inactive
same,Activity,[16],Dose-dependent effect
same,Activity,MCF7 [17],Dose-dependent effect
same,Activity,[18],Active
same,fold change (FC),MCF7 [19],2
same,Activity,[20],tde
same,Activity,[21],Dose-dependent effect
same,IC50,MIA PaCa-2,1 µM
same,IC50,T47D,1 µM
same,Activity,MCF7 [22],Active
same,IC50,HT-29,1 µM
same,IC50,BT-474 [23],1 µM
same,Activity,MCF7 [24],Dose-dependent effect
